The values below come from ChEMBL document CHEMBL1764975, “A new DNA gyrase inhibitor subclass of the cyclothialidine family based on a bicyclic dilactam-lactone scaffold. Synthesis and antibacterial properties” (J Med Chem, 2011).

Converted amounts (≈) assume the structure as drawn.

Series [1] relates to Escherichia coli. The series can be described thus: Inhibition of Escherichia coli DNA gyrase A2B2 complex after 30 mins by supercoiling assay.
A further series concerns Enterococcus faecium. The series can be described thus: Antimicrobial activity against multidrug-resistant Enterococcus faecium after 18 hrs by agar dilution method. In kind it is functional. The essentials:
(§1)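 Agar dilution on Mueller-Hinton agar, inoculum 10⁴ CFU/spot, against panels of multiresistant clinical strains (S. aureus 11, E. faecalis 16, E. faecium 23). MIC_50/90 in μg/mL taken as the minimum concentration inhibiting at least 50% or 90% of the strains tested.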

Series [2] relates to Staphylococcus aureus. Kind of series: Antimicrobial activity against multidrug-resistant Staphylococcus aureus after 18 hrs by agar dilution method. In kind it is functional. The essentials:
as §1
On the technique in general: Agar dilution tests growth on a series of plates holding different concentrations.

The test system of series [3] is Enterococcus faecalis. The series can be described thus: Antimicrobial activity against multidrug-resistant Enterococcus faecalis after 18 hrs by agar dilution method. In kind it is functional. The essentials: as §1
For series [4], the system named is Staphylococcus aureus. Kind of series: Antimicrobial activity against Staphylococcus aureus Smith infected in iv dosed septicaemia Swiss albino mouse model after 4 days. The series is classed as functional. The settings on record: 96 h. The essentials: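 Septicaemia model in mice infected with S. aureus Smith, compound given iv. In experiments with 0-1 survivors among 5-10 control mice, ED₅₀ (mg/kg) taken as lowest dose giving 3-5 survivors out of 5 infected mice.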

The test system of series [5] is Escherichia coli. Kind of series: Antimicrobial activity against Escherichia coli 25922 after 18 hrs by agar dilution method. In kind it is functional. The settings on record: Escherichia coli, 25922, 18 h. The gist of the method: (§2)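 Agar dilution on Mueller-Hinton medium, inoculum 10⁴ CFU/spot; MIC is the minimum inhibitory concentration against the named strain.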

Series [6] concerns Stenotrophomonas maltophilia. The series can be described thus: Antimicrobial activity against Xanthomonas maltophilia IAC 739 after 18 hrs by agar dilution method. In kind it is functional. The settings on record: IAC 739, 18 h. The essentials:
as §2

Series [7] has as its system Staphylococcus aureus. The series can be described thus: (§3) Antimicrobial activity against Staphylococcus aureus Smith after 18 hrs by agar dilution method. In kind it is functional. The gist of the method: as §2
For another series, the system named is Streptococcus pneumoniae. Kind of series: Antimicrobial activity against multidrug-resistant Streptococcus pneumoniae after 18 hrs by agar dilution method. In kind it is functional. The gist of the method:
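Agar dilution on IsoSensitest agar supplemented with sheep blood (5% v/v), inoculum 10⁴ CFU/spot, against 21 multiresistant S. pneumoniae strains. MIC_50/90 in μg/mL taken as the minimum concentration inhibiting at least 50% or 90% of the strains.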

Series [8] has as its system Staphylococcus aureus. The series can be described thus: Plasma shift, ratio of MIC for Staphylococcus aureus Smith in presence of mouse plasma to MIC for Staphylococcus aureus Smith in absence of mouse plasma. In kind it is functional. The essentials:
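Agar dilution MICs against S. aureus Smith were run on BHI agar mixed 1:1 with mouse plasma and on plain BHI agar. The plasma shift is the MIC with plasma divided by the MIC on BHI agar alone.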

Another series relates to Haemophilus influenzae. Kind of series: Antimicrobial activity against multidrug-resistant Haemophilus influenzae after 18 hrs by agar dilution method. In kind it is functional. The essentials:
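Agar dilution on Haemophilus test medium, inoculum 10⁵ CFU/spot, against 21 multiresistant H. influenzae strains. MIC_50/90 in μg/mL taken as the minimum concentration inhibiting at least 50% or 90% of the strains.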

Series [9] relates to Staphylococcus aureus. Kind of series: Antimicrobial activity against Staphylococcus aureus ATCC 25923 after 18 hrs by agar dilution method. In kind it is functional. Conditions: ATCC 25923, 18 h. The essentials:
as §2

Another series deals with Moraxella catarrhalis. Kind of series: Antimicrobial activity against multidrug-resistant Moraxella catarrhalis after 18 hrs by agar dilution method. In kind it is functional. The essentials: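 Agar dilution on Mueller-Hinton agar supplemented with sheep blood (5% v/v), inoculum 10⁵ CFU/spot, against 20 multiresistant M. catarrhalis strains. MIC_50/90 in μg/mL taken as the minimum concentration inhibiting at least 50% or 90% of the strains.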

Series [10] relates to Enterococcus faecalis. Kind of series: Antimicrobial activity against Enterococcus faecalis 6 after 18 hrs by agar dilution method. The settings on record: Enterococcus faecalis, 6, 18 h.
For series [11], the system named is Staphylococcus epidermidis. The series can be described thus: Antimicrobial activity against Staphylococcus epidermidis 16/2 after 18 hrs by agar dilution method. Conditions: 16/2, 18 h. In kind it is functional. The gist of the method:
as §2

Series [12] is described as follows: Octanol-water partition coefficient, log D of the compound at pH 7.4 by shake-flask method. In kind it is physicochemical. The gist of the method: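 Octanol/water partition measured by shake-flask at pH 7.4.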
The next series concerns Streptococcus pyogenes. Kind of series: Antimicrobial activity against Streptococcus pyogenes b15 after 18 hrs by agar dilution method. The series is classed as functional. The settings on record: b15, 18 h. The gist of the method: as §2
Series [13] relates to Staphylococcus aureus. Described as §3. In kind it is functional. The essentials:
as §2
The source holds these as a separate data set.

One may read the ED50 as the dose at which the effect has come halfway, by size or by number of responders. Low readings indicate an effect at a small dose, high ones a need for a large dose. The MIC is the least concentration at which growth counts as inhibited. Read a low MIC as greater potency. The logD is lipophilicity at a set pH, counting ionised and neutral species.

`COc1cc(O)c2c(c1C)C(=O)OCCCCC(=S)N[C@H](c1nc(C)no1)CSC2` came in with an MNEC in the series with Escherichia coli [1] of 0.004 µg/mL. The MIC50 in the series with Enterococcus faecium stood at 8 µg/mL (≈ 17.7 µM); in the series with Staphylococcus aureus [2] it was 1 µg/mL (≈ 2.21 µM); in the series with Enterococcus faecalis [3], 4 µg/mL (≈ 8.86 µM); against Streptococcus pneumoniae it was 1 µg/mL (≈ 2.21 µM); against Haemophilus influenzae, 8 µg/mL (≈ 17.7 µM); in the series on Moraxella catarrhalis it was 2 µg/mL (≈ 4.43 µM). Further, the MIC90 in the series on Enterococcus faecium is 8 µg/mL (≈ 17.7 µM); in the series on Staphylococcus aureus [2], 1 µg/mL (≈ 2.21 µM); against Enterococcus faecalis [3], 4 µg/mL (≈ 8.86 µM); against Streptococcus pneumoniae it was 2 µg/mL (≈ 4.43 µM); in the series with Haemophilus influenzae, 16 µg/mL (≈ 35.4 µM); in the series with Moraxella catarrhalis, 2 µg/mL (≈ 4.43 µM). The same compound registered an ED50 in the series on Staphylococcus aureus [4] above 25 mg/kg. Further, the minimal inhibitory concentration (MIC) in the series on Escherichia coli [5] is above 64 µg/mL; in series [6], 0.5 µg/mL (≈ 1.11 µM); with Staphylococcus aureus [7], 0.06 µg/mL (≈ 0.133 µM); in the series on Staphylococcus aureus [9], 0.12 µg/mL (≈ 0.266 µM); against Enterococcus faecalis [10], 0.25 µg/mL (≈ 0.554 µM); in [11] it was 0.01 µg/mL (≈ 0.0221 µM). The MIC against Streptococcus pyogenes amounted to 0.25 µg/mL (≈ 0.554 µM); against Staphylococcus aureus [13], 0.06 µg/mL (≈ 0.133 µM). For the same compound, the Ratio in the series with Staphylococcus aureus [8] came to 8. The same compound registered a logD in series [12] of 3.09.
Compound `COc1cc(O)c2c(c1Br)C(=O)OCCCCC(=O)N[C@H](c1nc(C)no1)CSC2` yielded an MNEC in the series on Escherichia coli [1] of 0.005 µg/mL. Further, the 50% effect level in the series on Staphylococcus aureus [4] (ED50) was put at a dose of 25 mg/kg. Further, the MIC against Escherichia coli [5] was 64 µg/mL (≈ 128 µM); in series [6], 2 µg/mL (≈ 4 µM); against Staphylococcus aureus [7] it was below 0.12 µg/mL; against Staphylococcus aureus [9], below 0.12 µg/mL; in the series with Enterococcus faecalis [10], 0.12 µg/mL (≈ 0.24 µM); in series [11], below 0.12 µg/mL. Moreover, the MIC with Streptococcus pyogenes was below 0.12 µg/mL; against Staphylococcus aureus [13], 0.12 µg/mL (≈ 0.24 µM). In addition, the Ratio with Staphylococcus aureus [8] was determined as 4. Also, the logD in series [12] came out at 2.18.
`CC(=O)NC[C@H]1CN(c2ccc(N3CCOCC3)c(F)c2)C(=O)O1` [LINEZOLID]: the MIC50 with Enterococcus faecium amounted to 1 µg/mL (≈ 2.96 µM); against Staphylococcus aureus [2] it was 1 µg/mL (≈ 2.96 µM); in the series with Enterococcus faecalis [3], 2 µg/mL (≈ 5.93 µM); with Streptococcus pneumoniae, 1 µg/mL (≈ 2.96 µM); in the series on Haemophilus influenzae it was 8 µg/mL (≈ 23.7 µM); with Moraxella catarrhalis, 8 µg/mL (≈ 23.7 µM). Moreover, the MIC90 in the series on Enterococcus faecium came to 2 µg/mL (≈ 5.93 µM); against Staphylococcus aureus [2] it was 2 µg/mL (≈ 5.93 µM); against Enterococcus faecalis [3] it was 2 µg/mL (≈ 5.93 µM); with Streptococcus pneumoniae, 2 µg/mL (≈ 5.93 µM); against Haemophilus influenzae, 16 µg/mL (≈ 47.4 µM); against Moraxella catarrhalis, 16 µg/mL (≈ 47.4 µM).
Regarding `COc1cc(O)c2c(c1Cl)C(=O)OCCCCC(=S)N[C@H](c1nc(CN)no1)CSC2.Cl`, the MNEC in the series on Escherichia coli [1] is 0.002 µg/mL. For the same compound, it took a dose of 6 mg/kg to reach the 50% effect level in the series on Staphylococcus aureus [4] (ED50). Also, the MIC against Escherichia coli [5] was 64 µg/mL; in series [6] it was 4 µg/mL; in the series with Staphylococcus aureus [7], 0.12 µg/mL; with Staphylococcus aureus [9], 0.5 µg/mL; against Enterococcus faecalis [10], below 0.12 µg/mL; in series [11], below 0.12 µg/mL. Besides, the minimal inhibitory concentration (MIC) in the series with Streptococcus pyogenes is 0.25 µg/mL; with Staphylococcus aureus [13], 0.12 µg/mL. Besides, the logD in [12] turned out to be 1.89.
Regarding `COc1cc(O)c2c(c1C)C(=O)OCC(=O)NCC(=S)N[C@H](c1nc(C)no1)CSC2`, the MNEC with Escherichia coli [1] was found to be 0.001 µg/mL. In the series on Staphylococcus aureus [4], this compound came in with an ED50 of 25 mg/kg. The MIC against Escherichia coli [5] is above 64 µg/mL; in series [6], 4 µg/mL (≈ 8.57 µM); against Staphylococcus aureus [7], 0.5 µg/mL (≈ 1.07 µM); in the series on Staphylococcus aureus [9] it was 1 µg/mL (≈ 2.14 µM); in the series with Enterococcus faecalis [10], 0.5 µg/mL (≈ 1.07 µM); in series [11] it was below 0.12 µg/mL. Further, the minimal inhibitory concentration (MIC) against Staphylococcus aureus [13] came to 0.5 µg/mL (≈ 1.07 µM). Moreover, the logD in series [12] was found to be 2.32.
As for `COc1cc(O)c2c(c1Br)C(=O)OCC(=O)NCC(=S)N[C@H](c1nc(C)no1)CSC2`, the MNEC in the series on Escherichia coli [1] amounted to 0.05 µg/mL. In the series with Staphylococcus aureus [4], the ED50 was determined as 12.5 mg/kg. Further, the minimum inhibitory concentration (MIC) with Escherichia coli [5] was above 64 µg/mL; in [6], 0.25 µg/mL (≈ 0.47 µM); with Staphylococcus aureus [7], below 0.12 µg/mL; against Staphylococcus aureus [9] it was 0.25 µg/mL (≈ 0.47 µM); with Enterococcus faecalis [10], below 0.12 µg/mL; in series [11], below 0.12 µg/mL. The MIC against Streptococcus pyogenes and against Staphylococcus aureus [13] was 0.12 µg/mL (≈ 0.226 µM) each time. This compound also gave a pH-dependent lipophilicity (logD) in series [12] of 2.61.
As to `CC1(C)S[C@@H]2[C@H](NC(=O)Cc3ccccc3)C(=O)N2[C@H]1C(=O)O` [PENICILLIN G], the results for the MIC50 in the series with Streptococcus pneumoniae, in the series on Haemophilus influenzae and against Moraxella catarrhalis were 2 µg/mL (≈ 5.98 µM), 32 µg/mL (≈ 95.7 µM) and 8 µg/mL (≈ 23.9 µM), respectively. Besides, the MIC90 in the series with Streptococcus pneumoniae is 8 µg/mL (≈ 23.9 µM); against Haemophilus influenzae, above 32 µg/mL; with Moraxella catarrhalis, 32 µg/mL (≈ 95.7 µM).
